# Screening results from PubChem BioAssay.
# In the library only some 3.5% were active in any assay of this set; here they are far more common.
# MrgX1 antagonist: blocks BAM8-22 activation of human MrgX1 receptor | Q96LB2 | MRGX1-HEK293 calcium flux, Fluo-4, BAM8-22 antagonism; active compounds read low | B-score at 10 µM | hit rate 1.3% among 310,000;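 active = calcium-response B-score plate-corrected more than 3 library SD below zero, starting fluorescence within 5 deviations, no agonist response on first addition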;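 note: peak minus trough fluorescence over baseline after final BAM8-22 challenge near maximal dose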
# Target sequence (Q96LB2 whole entry, looked up): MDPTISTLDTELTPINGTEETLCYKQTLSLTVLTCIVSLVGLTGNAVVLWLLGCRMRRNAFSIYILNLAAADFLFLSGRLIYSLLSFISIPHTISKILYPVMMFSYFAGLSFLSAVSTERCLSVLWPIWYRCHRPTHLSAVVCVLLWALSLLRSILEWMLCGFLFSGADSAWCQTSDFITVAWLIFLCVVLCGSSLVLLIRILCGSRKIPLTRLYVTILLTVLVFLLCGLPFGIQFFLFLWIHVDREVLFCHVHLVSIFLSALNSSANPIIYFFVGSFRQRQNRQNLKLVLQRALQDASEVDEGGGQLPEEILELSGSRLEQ
# RGS4 act: RGS4 potentiation or activation | HEK293 M3R/inducible RGS4, carbachol calcium flux Fluo4; active compounds read low | B-score at 10 µM | hit rate 0.92% among 310,000 | AID 463111;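 active = B-score of the integrated calcium signal more than 4 SD below the library mean, with starting fluorescence not abnormally high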;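 note: negative B-score means reduced calcium response which marks RGS4 activation or potentiation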
#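 Assay system: Inducible-RGS4 HEK293 cells carrying M3 receptor | Schedule: Compound preincubation 20 min at room temperature before agonist | Signal: Kinetic calcium fluorescence imaging with Fluo4-AM dye, 2 µM | Read-out basis: B score from integrated fluorescence ratio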
# RGS4 block: inhibitors of human RGS4 | P49798 | HEK293 M3R/RGS4 inducible, Fluo-4 calcium flux; active compounds read high; triggered by carbachol at its EC20 | B-score at 10 µM | hit rate 0.45% among 310,000 | AID 463165;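 active = B-score, a plate-corrected calcium signal, over three deviations above library mean, with baseline fluorescence within five deviations of library mean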;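 note: RGS4 expression induced by doxycycline in cells with stable M3 receptor; B-score is computed from the integrated fluorescence ratio over baseline after carbachol; higher B-score means a larger calcium signal and so more RGS4 inhibition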
# MrgX1 allo act: allosterically activates human MrgX1 receptor signaling; B-score at 10 µM; hit rate 0.63% among 310,000; Q96LB2; MrgX1-HEK293, Fluo-4 calcium flux, FDSS; active compounds read high;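 active = plate-corrected calcium response at least 3 library SD above typical, normal starting fluorescence, not activating the receptor alone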;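 note: compound read alongside a low EC10 to EC30 dose of BAM8-22 agonist; peak minus trough fluorescence over baseline measured at the second addition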
# MrgX1 agonist: human MrgX1 receptor agonism, primary screen. MrgX1-HEK293 cells, Fluo-4 calcium fluorescence, agonist mode; active compounds read high. Q96LB2. hit rate 0.44% among 310,000. B-score at 10 µM;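 active = calcium response B-score plate-corrected fluorescence ratio at least 3 library SD, with starting fluorescence B-score inside 5 SD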
#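 Material: MrgX1-expressing HEK293 cells / Dosing: compound as first of three additions / Incubation: overnight seeding, then 1 h dark dye loading / Signal: Fluo-4 NW calcium fluorescence / Evaluation: B-scored fluorescence response ratio / Benchmarks: positive and negative control wells on each plate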
# RGS4 activ val: confirmation of RGS4 activators | AID 602282 | hit rate 89% among 1,100 | HEK293 M3R/RGS4 inducible, carbachol calcium flux Fluo4 | inhibition, % at 10 µM | shares compounds with RGS4 act;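 active = inhibition above 3 SD of the buffer control wells, cut at about 41% in these data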;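 note: signal is the integrated peak-minus-minimum Fluo4 fluorescence over baseline ratio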
# M3R Ca counter: counter-screen for RGS4 activators: effect in non-induced cells | inhibition, % at 10 µM | HEK293 M3R non-induced RGS4, Fluo4 calcium flux; after carbachol challenge at its EC90 | hit rate 82% among 1,100 | shares compounds with RGS4 act;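 active = inhibition exceeding 3 SD of buffer-only control wells, cut at about 26% in these data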;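 note: percent drop in integrated peak-minus-baseline over baseline Fluo4 ratio after carbachol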
# Numbers stand for hits; - = inactive; . = not tested or not shown.
SMILES,MrgX1 antagonist,RGS4 act,RGS4 block,MrgX1 allo act,MrgX1 agonist,RGS4 activ val,M3R Ca counter
CCc1nc(SCC(=O)N2CCCc3ccccc32)c2oc3ccccc3c2n1,-,-9.4,-,-,-,90,71
CCCNC(=O)C1CCC(CNS(=O)(=O)c2ccc3c(c2)N(C(C)=O)CCO3)CC1 (stereo not drawn),-,-,-,-,-,.,.
O=S(=O)(c1ccccc1)c1cnc(-c2ccccc2)nc1N1CCCC1,-,-,-,-,-,.,.
CCOC(=O)Nc1ccc2c(c1)N(C(=O)CN1CCN(CCO)CC1)c1ccccc1CC2,-,-,-,-,-,.,.
COc1cccc(CN2CCN(C(c3ccccc3)c3ccccc3)CC2)c1O,-,-8.8,-,-,-,92,75
Cc1ccc(S(=O)(=O)N2CCC(C(=O)OCC(=O)N(C)C3CCS(=O)(=O)C3)CC2)cc1C (stereo not drawn),-,-,-,-,-,.,.
Cc1ccc(C)c(N2CCN(C(=O)c3cc4c(C)nc5ccccc5c4o3)CC2)c1,-,-8.5,-,-,-,89.0,68.3
O=C(CCS(=O)(=O)c1ccc(Br)cc1)N1CCCCCC1,-,-,-,-,-,.,.
Cn1c(SCCN2CCCC2)nnc1C1CCN(S(=O)(=O)c2ccc(F)cc2)CC1,-,-7.8,-,-,-,50,-
CCCOc1ncnc2c1[nH]c1ccccc12,-,-,-,-,-,.,.
Cc1ccc(S(=O)(=O)NC(CC(C)C)C(=O)Oc2ccc3c4c(c(=O)oc3c2)CCC4)cc1 (stereo not drawn),-,-9.42,-,-,-,92.0,91.8
Cn1cc(Br)c(-c2cccc(N3C(=O)CCCC3=O)c2)n1,-,-,-,-,-,.,.
COc1cccc(C(O)c2nc3ccccc3n2C(C)C)c1OC (stereo not drawn),-,-,-,-,-,.,.
O=C(CN1CCN(CCOCCO)CC1)N1c2ccccc2Sc2ccc(Cl)cc21,-,-9.1,-,-,-,88,64
Cc1nc(Nc2ccccc2)sc1C(=O)Nc1ccccc1,-,-,-,-,-,.,.
Cc1ccc(Cc2nnc(SCC(=O)Nc3ccccc3Cl)[nH]c2=O)cc1,-,-,-,-,-,.,.
CCN(CC(=O)Nc1c(F)cccc1F)C(=O)c1cc(-c2cccs2)nn1-c1ccccc1,-,-9.4,-,-,-,52,84
O=C(CSc1nnc(CNC(=O)c2ccc(F)cc2)o1)Nc1ccc2c(c1)OCCO2,-,-,-,-,-,.,.
Cc1nn(C)cc1/C=N/NC(=O)Cn1nnc(N)n1,-,-,-,-,-,.,.
Cc1sc2ncnc(NCCCO)c2c1C,-,-,-,-,-,.,.
COC(=O)C(NC(=O)COc1ccccc1)(Nc1nc2c(s1)CCCC2)C(F)(F)F (stereo not drawn),-,-12,-,-,-,80.5,32.8
O=C(O)C1C2CCC(C2)C1C(=O)NCCc1cccc(Cl)c1 (stereo not drawn),-,-,-,-,-,.,.
CN1CCN(C(=O)N2c3ccccc3C=Cc3ccccc32)CC1,-,-9.7,-,-,-,94,69
COc1cc(C)ccc1NC(=O)Cc1csc(NC(=O)Nc2ccccc2OC)n1,-,-10.1,-,-,-,94.0,90.8
Cc1ccc(/C=C2\SC(=S)N(C3CCS(=O)(=O)C3)C2=O)o1 (stereo not drawn),-,-,-,-,-,.,.
CCc1ccc([C@@H]2C[C@H]3CN(Cc4ccccc4OC)C(=O)[C@]34CCCN24)cc1,-,-9.54,-,-,-,79.0,29.8
COc1ccc(-c2csc3ncnc(N4CCN(c5ccccc5OC)CC4)c23)cc1,-,-8.6,-,-,-,86.0,48.8
COc1ccc(OC)c(N(CC(=O)N2CCCC2)S(=O)(=O)c2ccc(C)cc2)c1,-,-,-,-,-,.,.
Cc1ccc(NC(=O)c2cc(-c3cccs3)nc3ccccc23)nc1,-,-7.86,-,-,-,78.0,-
